# Key:
# Format in all cases: functional
# SF-539 = assay: Cytotoxicity against human SF539 cells assessed as cell growth at 10 uM after 48 hrs by SRB assay; conditions: SF-539, 48 h, read-out: Activity
# Outline: (§1)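 NCI-60 single-dose screen. Cell lines grown in RPMI 1640 with 5% FBS and 2 mM L-glutamine, plated at 5000–40,000 cells/well according to doubling time, then preincubated 24 h at 37 °C in 5% CO2. Compounds dissolved in DMSO, tested at 10^-5 M for 48 h. Adherent cells fixed with cold TCA (10% final) and stained with 0.4% SRB in 1% acetic acid. Growth expressed as percent of untreated control.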
# SF-295 = assay: Cytotoxicity against human SF295 cells assessed as cell growth at 10 uM after 48 hrs by SRB assay; conditions: SF-295, 48 h, read-out: Activity; outline: as §1
# KM12 = assay: Cytotoxicity against human KM12 cells assessed as cell growth at 10 uM after 48 hrs by SRB assay; conditions: KM12, 48 h, read-out: Activity; outline: as §1
# HCT-15 = assay: Cytotoxicity against human HCT15 cells assessed as cell growth at 10 uM after 48 hrs by SRB assay; conditions: HCT-15, 48 h, read-out: Activity; outline: as §1
# HCC 2998 = assay: Cytotoxicity against human HCC2998 cells assessed as cell growth at 10 uM after 48 hrs by SRB assay; conditions: HCC 2998, 48 h, read-out: Activity; outline: as §1
# SR = assay: Cytotoxicity against human SR cells assessed as cell growth at 10 uM after 48 hrs by SRB assay; conditions: read-out: Activity
# Outline: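 Leukemia line, NCI-60 single-dose screen at 10^-5 M. Cells are grown in RPMI 1640 with 5% FBS and 2 mM L-glutamine, plated by doubling time, and preincubated 24 h at 37 °C with 5% CO2. After 48 h drug exposure, settled cells are fixed with 80% TCA (final 16%) and stained with SRB. Percent growth is calculated against untreated control and time-zero plates.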
# RPMI-8226 = assay: Cytotoxicity against human RPMI8226 cells assessed as cell growth at 10 uM after 48 hrs by SRB assay; conditions: RPMI-8226, 48 h, read-out: Activity; outline: as §1
# MOLT-4 = assay: Cytotoxicity against human MOLT4 cells assessed as cell growth at 10 uM after 48 hrs by SRB assay; conditions: MOLT-4, 48 h, read-out: Activity; outline: as §1
# K562 = assay: Cytotoxicity against human K562 cells assessed as cell growth at 10 uM after 48 hrs by SRB assay; conditions: K562, 48 h, read-out: Activity; outline: as §1
# [1] = Cytotoxicity against human Hs578T cells assessed as cell growth at 10 uM after 48 hrs by SRB assay; conditions: Hs-578T, read-out: Activity; outline: as §1
# DU-145 = assay: Cytotoxicity against human DU145 cells assessed as cell growth at 10 uM after 48 hrs by SRB assay; conditions: DU-145, 48 h, read-out: Activity; outline: as §1
# [2] = Cytotoxicity against human UO31 cells assessed as cell growth at 10 uM after 48 hrs by SRB assay; conditions: UO-31, 48 h, read-out: Activity
# Outline: (§2)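 NCI-60 single-dose screen at 10^-5 M. Adherent lines are grown in RPMI 1640 with 5% FBS and 2 mM L-glutamine, seeded at 5000–40,000 cells/well by doubling time, and preincubated 24 h at 37 °C in 5% CO2. Drug is added from DMSO stock diluted in medium, then 48 h. Cells are fixed in cold TCA (final 10%) for 60 min and stained with 0.4% SRB in 1% acetic acid. Growth is expressed as % of untreated control using time-zero plates.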
# TK-10 = assay: Cytotoxicity against human TK10 cells assessed as cell growth at 10 uM after 48 hrs by SRB assay; conditions: TK-10, 48 h, read-out: Activity; outline: as §2
# RXF 393 = assay: Cytotoxicity against human RXF393 cells assessed as cell growth at 10 uM after 48 hrs by SRB assay; conditions: RXF 393, 48 h, read-out: Activity; outline: as §1
# CAKI-1 = assay: Cytotoxicity against human CAKI-1 cells assessed as cell growth at 10 uM after 48 hrs by SRB assay; conditions: CAKI-1, 48 h, read-out: Activity; outline: as §1
# A498 = assay: Cytotoxicity against human A498 cells assessed as cell growth at 10 uM after 48 hrs by SRB assay; conditions: A498, 48 h, read-out: Activity; outline: as §1
# 786-0 = assay: Cytotoxicity against human 786-0 cells assessed as cell growth at 10 uM after 48 hrs by SRB assay; conditions: 786-0, 48 h, read-out: Activity; outline: as §1
# [3] = Cytotoxicity against human NCI-ADR-RES cells assessed as cell growth at 10 uM after 48 hrs by SRB assay; conditions: read-out: Activity; outline: as §1
# OVCAR-8 = assay: Cytotoxicity against human OVCAR8 cells assessed as cell growth at 10 uM after 48 hrs by SRB assay; conditions: OVCAR-8, 48 h, read-out: Activity; outline: as §1
# [4] = Cytotoxicity against human OVCAR4 cells assessed as cell growth at 10 uM after 48 hrs by SRB assay; conditions: OVCAR-4, 48 h, read-out: Activity; outline: as §1
# OVCAR-3 = assay: Cytotoxicity against human OVCAR3 cells assessed as cell growth at 10 uM after 48 hrs by SRB assay; conditions: OVCAR-3, 48 h, read-out: Activity; outline: as §1
# IGROV-1 = assay: Cytotoxicity against human IGROV1 cells assessed as cell growth at 10 uM after 48 hrs by SRB assay; conditions: IGROV-1, 48 h, read-out: Activity; outline: as §1
# [5] = Cytotoxicity against human UACC257 cells assessed as cell growth at 10 uM after 48 hrs by SRB assay; conditions: UACC-257, 48 h, read-out: Activity; outline: as §2
# SK-MEL-28 = assay: Cytotoxicity against human SK-MEL-28 cells assessed as cell growth at 10 uM after 48 hrs by SRB assay; conditions: SK-MEL-28, 48 h, read-out: Activity; outline: as §1
# M14 = assay: Cytotoxicity against human M14 cells assessed as cell growth at 10 uM after 48 hrs by SRB assay; conditions: M14, 48 h, read-out: Activity; outline: as §1
# Malme-3M = assay: Cytotoxicity against human MALME-3M cells assessed as cell growth at 10 uM after 48 hrs by SRB assay; conditions: read-out: Activity; outline: as §1
# LOX IMVI = assay: Cytotoxicity against human LOXIMVI cells assessed as cell growth at 10 uM after 48 hrs by SRB assay; conditions: read-out: Activity; outline: as §1
# U-251 = assay: Cytotoxicity against human U251 cells assessed as cell growth at 10 uM after 48 hrs by SRB assay; conditions: U-251, 48 h, read-out: Activity; outline: as §2
# SNB-75 = assay: Cytotoxicity against human SNB75 cells assessed as cell growth at 10 uM after 48 hrs by SRB assay; conditions: SNB-75, 48 h, read-out: Activity; outline: as §1
SMILES,growth at 10 µM (SF-539),growth at 10 µM (SF-295),growth at 10 µM (KM12),growth at 10 µM (HCT-15),growth at 10 µM (HCC 2998),growth at 10 µM (SR),growth at 10 µM (RPMI-8226),growth at 10 µM (MOLT-4),growth at 10 µM (K562),growth at 10 µM [1],growth at 10 µM (DU-145),growth at 10 µM [2],growth at 10 µM (TK-10),growth at 10 µM (RXF 393),growth at 10 µM (CAKI-1),growth at 10 µM (A498),growth at 10 µM (786-0),growth at 10 µM [3],growth at 10 µM (OVCAR-8),growth at 10 µM [4],also measured
Cc1cc(C)n(-c2cn3c(-c4ccccc4)csc3n2)n1,94%,77.5%,104%,95%,105%,80.9%,93%,93.9%,76.8%,106%,105%,59.2%,124%,93.4%,77.4%,111%,98%,95.5%,95.9%,93%,growth at 10 µM (OVCAR-3): 101%; growth at 10 µM (IGROV-1): 76.5%; growth at 10 µM [5]: 105%; growth at 10 µM (SK-MEL-28): 102%; growth at 10 µM (M14): 95.4%; growth at 10 µM (Malme-3M): 94.1%; growth at 10 µM (LOX IMVI): 91.9%; growth at 10 µM (U-251): 94.7%; growth at 10 µM (SNB-75): 64.1%
CC1=NN(c2cn3c(-c4ccc(Cl)cc4)csc3n2)C(=O)C1,94.7%,85.6%,105%,88.7%,100%,73.3%,75.9%,65.8%,71.4%,101%,105%,80.9%,98.8%,104%,79.3%,74.1%,94.1%,100%,94.2%,77.2%,growth at 10 µM (OVCAR-3): 106%; growth at 10 µM (IGROV-1): 99.3%; growth at 10 µM [5]: 94.9%; growth at 10 µM (SK-MEL-28): 96.3%; growth at 10 µM (M14): 96.2%; growth at 10 µM (Malme-3M): 102%; growth at 10 µM (LOX IMVI): 96.8%; growth at 10 µM (U-251): 91.7%; growth at 10 µM (SNB-75): 65.3%
CC1=NN(c2cn3c(-c4ccccc4)csc3n2)C(=O)C1,89.7%,69.4%,102%,96.7%,97.3%,84.5%,94.2%,84.4%,83.4%,106%,106%,59%,125%,109%,79.9%,96.6%,96.6%,92.5%,105%,98%,growth at 10 µM (OVCAR-3): 99.8%; growth at 10 µM (IGROV-1): 88%; growth at 10 µM [5]: 102%; growth at 10 µM (SK-MEL-28): 102%; growth at 10 µM (M14): 100%; growth at 10 µM (Malme-3M): 107%; growth at 10 µM (LOX IMVI): 90.8%; growth at 10 µM (U-251): 90.7%; growth at 10 µM (SNB-75): 59.4%
Cc1ccc(-c2csc3nc(N4NC(=O)CC4=O)cn23)cc1,101%,91.2%,115%,100%,102%,84.4%,98.1%,90.3%,94.7%,107%,118%,74.7%,139%,101%,90.1%,98%,103%,108%,99.3%,99.1%,growth at 10 µM (OVCAR-3): 113%; growth at 10 µM (IGROV-1): 105%; growth at 10 µM [5]: 109%; growth at 10 µM (SK-MEL-28): 102%; growth at 10 µM (M14): 105%; growth at 10 µM (Malme-3M): 118%; growth at 10 µM (LOX IMVI): 96.9%; growth at 10 µM (U-251): 98.1%; growth at 10 µM (SNB-75): 73.3%
O=C1CC(=O)N(c2cn3c(-c4ccc(Cl)cc4)csc3n2)N1,101%,84.4%,106%,92.9%,102%,74%,85%,79%,88.1%,98.3%,105%,111%,95%,112%,78.9%,75.2%,96.4%,99.3%,101%,87.4%,growth at 10 µM (OVCAR-3): 110%; growth at 10 µM (IGROV-1): 117%; growth at 10 µM [5]: 103%; growth at 10 µM (SK-MEL-28): 95.7%; growth at 10 µM (M14): 100%; growth at 10 µM (Malme-3M): 97.1%; growth at 10 µM (LOX IMVI): 96.5%; growth at 10 µM (U-251): 91.9%; growth at 10 µM (SNB-75): 74.2%

# From ChEMBL document CHEMBL3120060, “Synthesis, in vitro anticancer evaluation and in silico studies of novel imidazo[2,1-b]thiazole derivatives bearing pyrazole moieties” (2014)
